Results filed as inconclusive are left out. Active and inactive are the calls of the source.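 Rule for the calls, unless noted: active = viability at or below 27.92% in each of two runs, the all-compound median minus 4 SD; inconclusive = no clear call, values can overlap the other calls; inactive = the rest.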
Key:
[1] = S. cerevisiae growth inhibition in permissive medium (OD615), pilot counter-assay for S. cerevisiae lifespan shortening project, permissive growth control (AID 705;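 active = growth inhibition above 25% in both replicates, a cutoff set 3 SD above the mean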); conditions: OD615, 24 h, at 10 µM, stronger effect = higher value
How it was run: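 System: S. cerevisiae with engineered DeaD lifespan system / Measured by: absorbance (optical density) at 615 nm / Read-out: reduction in yeast growth (OD615) / Times: 4 h cell pre-growth, 24 h exposure at 30 °C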

[2] = S. cerevisiae growth inhibition in restrictive medium, OD615, pilot screen, restrictive growth control, yeast lifespan reduction project (AID 706;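 active = growth inhibition above a set limit, 3 SD over mean compound inhibition, in both replicates, cut at about 43% in these data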;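 note: modified DeaD lifespan yeast strain shifted to restrictive glucose medium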); conditions: OD615, 48 h, at 10 µM, stronger effect = higher value
How it was run: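 System: Engineered S. cerevisiae DeaD strain | Buffer or medium: Glucose-based CSMM-D restrictive medium | Schedule: 4 h pre-incubation, 48 h exposure at 30 °C | Technique: Optical density at 615 nm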

[3] = doxorubicin toxicity protection in MRP-1 cells – H69AR cells, CellTiter-Glo, duplicate, MRP-1 activator project, pilot screen (AID 807;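 active = viability increase at or above a cutoff of the median across tested compounds plus 3 SD, cut at about 8.5% in these data, passing the limit was not always enough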;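 note: compound pretreatment 18-22 h then 72 h combined with doxorubicin; 0% = doxorubicin alone and 100% = vehicle without doxorubicin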); conditions: H69AR viability with doxorubicin, CellTiter-Glo luminescence; at 10 µM; stronger effect = higher value
[4] = viability of HCT116 without oncogenic beta-catenin – human colon tumor cells, pilot screen (AID 823;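 active = cell viability at or below a set limit in both duplicate runs, the limit being the all-compound median minus 4 SD, cut at about 23% in these data, passing the limit was not always enough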;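 note: 0% = wells killed by 20 µM Hyamine and 100% = untreated DMSO cell wells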); conditions: HCT116 beta-catenin knockout viability, CellTiter-Glo, 60 h; at 10 µM; stronger effect = lower value
[5] = viability of PTEN-null HCT116 cells – cell-based, HCT116 clonal line, CellTiter-Glo, pilot screen (AID 824); conditions: HCT116 PTEN-deleted viability, 60 h, at 10 µM, stronger effect = lower value;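 note: 0% = 20 µM Hyamine control and 100% = vehicle cell control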
[6] = RAM pathway blockade in budding yeast – dse1pr::URA3 reporter, 5-FOA selection, pilot screen (AID 869;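 active = inhibition over a set limit, the all-compound mean plus 3 SD, in both replicate runs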;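 note: 0% = DMSO wells with no growth and 100% = 10 µM 1-NA-PP1 with full growth; RAM network block rescues cells from 5-FOA so hits raise OD615 growth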); conditions: S. cerevisiae dse1pr::URA3 5-FOA growth, OD615, 2 d; at 10 µM; stronger effect = higher value; strain carries analog-sensitive mutant Cbk1 kinase
[7] = RAM signaling pathway blockade in yeast – S. cerevisiae, Pdr1DBD-CYC8 efflux-inhibited sensitized strain, primary screen (AID 1298;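 active = RAM network inhibition above 8.4% in each of two replicates, 3 SD over the compound average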;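 note: 0% = DMSO untreated cells without growth and 100% = 10 µM 1-NA-PP1 full growth; higher means more yeast growth rescued from 5-FOA killing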); conditions: S. cerevisiae cbk1-as DSE1-URA3 strain, 5-FOA growth OD615, 2 d; at 50 µM; stronger effect = higher value

O=C(NCc1ccc2c(c1)OCO2)Oc1ccccc1
inactive: growth inhibition [1] -1.34% | growth inhibition [2] 7.08% | viability increase [3] 0.33% | viability [4] 96.9% | viability [5] 101% | inhibition [6] 1.32% | RAM network inhibition [7] 2.53%

COc1ccccc1NC(=O)Nc1ccnn1C1CCCCC1
inactive: growth inhibition [1] -7.38% | growth inhibition [2] -10.3% | viability increase [3] -0.89% | viability [4] 92.2% | viability [5] 94.1% | inhibition [6] 2.41% | RAM network inhibition [7] 0.5%

CN1CCN(CCCNC(=O)c2ccc3c(c2)N(Cc2ccccc2)CCS3)CC1
inactive: growth inhibition [1] -2.21% | growth inhibition [2] -12.1% | viability increase [3] -5.47% | viability [4] 64.8% | viability [5] 67.4% | inhibition [6] 0.9% | RAM network inhibition [7] 4.28%

COC(=O)C(C)Sc1nnc(Cc2cc(=O)[nH]c(=O)[nH]2)n1-c1ccc(Cl)cc1 (configuration not stated)
inactive: growth inhibition [1] -13.7% | growth inhibition [2] -7.63% | viability increase [3] -1.15% | viability [4] 104% | viability [5] 95.6% | inhibition [6] 1.97% | RAM network inhibition [7] 1%

COc1ccc(NC(=O)N(Cc2cccnc2)Cc2ccccc2Cl)c(OC)c1
inactive: growth inhibition [1] 0.09% | growth inhibition [2] -1.88% | viability increase [3] -3.53% | viability [4] 91.2% | viability [5] 93.9% | inhibition [6] 1.02% | RAM network inhibition [7] -0.05%

CCOc1ccc(C2NC(=O)c3n[nH]c(C)c32)cc1 (configuration not stated)
inactive: growth inhibition [1] -3.56% | growth inhibition [2] 8.35% | viability increase [3] 1.63% | viability [4] 107% | viability [5] 103% | inhibition [6] 1.07% | RAM network inhibition [7] 0.36%

Cc1ccc(-c2nn3c(C)nnc3s2)cc1NC(=O)c1ccc(OC(C)C)cc1
active: growth inhibition [2] 56%
inactive: growth inhibition [1] 12.3% | viability increase [3] -4.84% | viability [4] 79.4% | viability [5] 68.4% | inhibition [6] 0.855% | RAM network inhibition [7] 7.25%

CCc1ccccc1NC(=O)c1cc2sccc2n1C
inactive: growth inhibition [1] -8.19% | growth inhibition [2] 0.86% | viability increase [3] 1.11% | viability [4] 90.4% | viability [5] 80.3% | inhibition [6] 0.28% | RAM network inhibition [7] 4.98%

CCOC(=O)c1sc(NC(=O)C2CCCO2)c(C(=O)OCC)c1C (configuration not stated)
inactive: growth inhibition [1] -9.48% | growth inhibition [2] -8.48% | viability increase [3] -2.56% | viability [4] 102% | viability [5] 93% | inhibition [6] 1.31% | RAM network inhibition [7] 2.09%

CCCc1ccc2c(N)c(C#N)sc2n1
inactive: growth inhibition [1] -9.88% | growth inhibition [2] 2.12% | viability increase [3] 0.61% | viability [4] 111% | viability [5] 104% | inhibition [6] 0.235% | RAM network inhibition [7] -0.37%

Cc1ccc(C(C)C)c(OCC(=O)N2CCOCC2)c1
inactive: growth inhibition [1] -10.1% | growth inhibition [2] -20.3% | viability increase [3] -0.67% | viability [4] 99.3% | viability [5] 91.4% | inhibition [6] 1.69% | RAM network inhibition [7] 1.97%

COc1cccc(-c2nn(C)c3sc(C(=O)N4CCOCC4)cc23)c1
inactive: growth inhibition [1] 6.62% | growth inhibition [2] 9.91% | viability increase [3] -2.47% | viability [4] 97.5% | viability [5] 94.9% | inhibition [6] 1.45% | RAM network inhibition [7] 5.9%

C=CCSc1nnc(Cn2c(=O)sc3ccccc32)n1C
inactive: growth inhibition [1] -5.41% | growth inhibition [2] -8.71% | viability increase [3] -0.84% | viability [4] 108% | viability [5] 104% | inhibition [6] -0.685% | RAM network inhibition [7] 0.31%

CCN=C1SC(CC(=O)NC(N)=O)C(=O)N1CC (configuration not stated)
inactive: growth inhibition [1] -12.5% | growth inhibition [2] -17.8% | viability increase [3] 0.51% | viability [4] 101% | viability [5] 101% | inhibition [6] 1.3% | RAM network inhibition [7] 1.66%

O=C(C1CC(c2ccc(F)cc2)=NO1)N1CCN(c2ccccc2)CC1 (configuration not stated)
inactive: growth inhibition [1] 1.07% | growth inhibition [2] -3.47% | viability increase [3] -0.13% | viability [4] 99.1% | viability [5] 95.6% | inhibition [6] 1.23% | RAM network inhibition [7] 3.67%

CCCN(CCC)CCCNC(=O)c1cc2c(=O)n(C)c3ccccc3c2n1C
inactive: growth inhibition [1] -3.03% | growth inhibition [2] -4.35% | viability increase [3] -6.97% | viability [4] 72.5% | viability [5] 77.1% | inhibition [6] 1.22% | RAM network inhibition [7] 3.47%

O=C(NCCn1ccc2ccccc21)C1CCCCC1
inactive: growth inhibition [1] -13.3% | growth inhibition [2] -15.1% | viability increase [3] -0.84% | viability [4] 87.7% | viability [5] 87.2% | inhibition [6] 2.12% | RAM network inhibition [7] 2.92%

COc1cccc(CNC(=O)Cn2cc3c(n2)CCCCC3)c1
inactive: growth inhibition [1] -12.5% | growth inhibition [2] -19.7% | viability increase [3] -1.29% | viability [4] 92.3% | viability [5] 85.9% | inhibition [6] 1.56% | RAM network inhibition [7] 1.81%

Cn1nnnc1SCc1nc2ccccc2[nH]1
inactive: growth inhibition [1] -7.39% | growth inhibition [2] -5.67% | viability increase [3] 0.69% | viability [4] 101% | viability [5] 102% | inhibition [6] 0.215% | RAM network inhibition [7] 3.43%

COCCN1C=C(C(=O)OC)C(c2ccc3c(c2)OCO3)C(C(=O)OC)=C1
inactive: growth inhibition [1] -9.64% | growth inhibition [2] 1.92% | viability increase [3] 2.8% | viability [4] 97.9% | viability [5] 102% | inhibition [6] -0.19% | RAM network inhibition [7] 3.59%

COC(=O)c1ccc(C2c3c(n[nH]c3C)C(=O)N2c2ccc(C)cc2)cc1 (configuration not stated)
inactive: growth inhibition [1] 10.6% | growth inhibition [2] -0.115% | viability increase [3] 0.79% | viability [4] 70.6% | viability [5] 86.4% | inhibition [6] 0.34% | RAM network inhibition [7] 0.36%

COc1ccc(Cn2c(=O)[nH]c3cc(C(=O)NCCCN4CCCCC4)ccc3c2=O)cc1
inactive: growth inhibition [1] -4.93% | growth inhibition [2] -8.5% | viability increase [3] -2.31% | viability [4] 74.5% | viability [5] 77.4% | inhibition [6] 0.53% | RAM network inhibition [7] 4.83%

O=C(Cn1nc(-c2ccccc2)ccc1=O)N1CCOCC1
inactive: growth inhibition [1] 4.29% | growth inhibition [2] 8.44% | viability increase [3] -0.71% | viability [4] 96% | viability [5] 108% | inhibition [6] -0.155% | RAM network inhibition [7] 0.21%

CCOC(=O)Cc1csc(NC(=O)c2c(-c3ccccc3)noc2C)n1
inactive: growth inhibition [1] -10.4% | growth inhibition [2] -8.59% | viability increase [3] 4.11% | viability [4] 99.4% | viability [5] 101% | inhibition [6] -0.185% | RAM network inhibition [7] 1.54%

CC1CCN(c2nc3c(c(=O)n(C)c(=O)n3C)n2CCSc2ncccn2)CC1
inactive: growth inhibition [1] -3.47% | growth inhibition [2] -3.19% | viability increase [3] -0.04% | viability [4] 99.1% | viability [5] 96.3% | inhibition [6] 1.61% | RAM network inhibition [7] 2.44%

CCc1nn(CC(=O)NCCCN2CCCC2=O)c(=O)c2cc3sccc3n12
inactive: growth inhibition [1] -8.81% | growth inhibition [2] -16.4% | viability increase [3] -2.31% | viability [4] 112% | viability [5] 108% | inhibition [6] 1.91% | RAM network inhibition [7] 0.36%

CCOc1ccc(NC(=O)N(CCN(C)C)C(C)c2ccncc2)cc1 (configuration not stated)
inactive: growth inhibition [1] 2.97% | growth inhibition [2] 4.26% | viability increase [3] -1.59% | viability [4] 85.6% | viability [5] 90.2% | inhibition [6] 1.05% | RAM network inhibition [7] 1.38%

CCc1nc(SCC(=O)Nc2ccc(C(=O)O)cc2)n[nH]1
inactive: growth inhibition [1] 11.2% | growth inhibition [2] 0.705% | viability increase [3] -1.05% | viability [4] 94.7% | viability [5] 98.4% | inhibition [6] -0.24% | RAM network inhibition [7] -2.73%

COc1ccccc1C(=O)Nc1ccc2oc(-c3ccc(F)cc3)nc2c1
inactive: growth inhibition [1] -2.88% | growth inhibition [2] 0.83% | viability increase [3] -2.78% | viability [4] 96% | viability [5] 96.5% | inhibition [6] 2.88% | RAM network inhibition [7] 1.85%

CCC(=O)Nc1ccc(C(=O)c2ccccc2)cc1
inactive: growth inhibition [1] -6.81% | growth inhibition [2] -2.21% | viability increase [3] 2.97% | viability [4] 98.5% | viability [5] 97% | inhibition [6] 1.16% | RAM network inhibition [7] 2.9%

CN1C(=O)/C(=C2\SC(=S)N(C(CCC(=O)O)C(=O)O)C2=O)c2ccccc21 (configuration not stated)
inactive: growth inhibition [1] 2.35% | growth inhibition [2] -1.85% | viability increase [3] -2.67% | viability [4] 107% | viability [5] 98.8% | inhibition [6] 1.11% | RAM network inhibition [7] 0.96%

CCOC(=O)N1CCN(C(=O)Cn2c(=O)sc3ccccc32)CC1
inactive: growth inhibition [1] -1.79% | growth inhibition [2] -7.62% | viability increase [3] -0.84% | viability [4] 100% | viability [5] 97.6% | inhibition [6] 1.68% | RAM network inhibition [7] 5.71%

CSc1nnc2c(n1)OC(c1ccc(C(=O)O)cc1)N(C(C)=O)c1ccccc1-2 (configuration not stated)
inactive: growth inhibition [1] -1% | growth inhibition [2] 13.2% | viability increase [3] 0.23% | viability [4] 102% | viability [5] 96.6% | inhibition [6] 1.57% | RAM network inhibition [7] 3.34%

Cc1c(NC(=O)C(C)N2C(=O)C3C4C=CC(C4)C3C2=O)c(=O)n(-c2ccccc2)n1C (configuration not stated)
inactive: growth inhibition [1] -8.7% | growth inhibition [2] -11.3% | viability increase [3] -0.72% | viability [4] 95.4% | viability [5] 93.2% | inhibition [6] 1.39% | RAM network inhibition [7] 2.56%

Cc1nnc(NC(=O)CSc2nnc(Cc3cccn3C)n2-c2ccccc2)s1
active: growth inhibition [2] 46.5%
inactive: growth inhibition [1] 10.8% | viability increase [3] 0.97% | viability [4] 95% | viability [5] 95.3% | inhibition [6] 1.31% | RAM network inhibition [7] 4.48%

CC(=O)Nc1ccc(OCC=C(Cl)Cl)cc1
inactive: growth inhibition [1] 2.81% | growth inhibition [2] 5.66% | viability increase [3] 1.02% | viability [4] 97.2% | viability [5] 102% | inhibition [6] 0.805% | RAM network inhibition [7] 1.16%

Reference: PubChem BioAssay
